Results: ChEMBL document CHEMBL4480439, “Fuscasins A-D, Cycloheptapeptides from the Marine Sponge Phakellia fusca” (J Nat Prod, 2019)
Activity calls are given as the source filed them. The calls are words filed in the database; no cut-off is given here. Residues, ends and D or L forms follow the SMILES beside them.

How the values were obtained:
HepG2 [1] = assay: Cytotoxicity against human HepG2 cells assessed as reduction in cell viability up to 20 uM after 72 hrs by CCK8 assay; assay type: functional, cell-based
Summary of the method: (§1)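 Cells grown at 37 °C in DMEM with 10% FBS and antibiotics, seeded at 3 × 10³ cells/well, and exposed to compound for 72 h. CCK-8 reagent was then added for 1 h at 37 °C in 5% CO₂, and OD was read at 450 nm. IC50 was obtained by fitting a log(inhibitor)-response model.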

H9c2 = assay: Cytotoxicity against rat H9c2 cells assessed as reduction in cell viability up to 100 uM after 72 hrs by CCK8 assay; assay type: cell-based; conditions: h9c2, 72 h; summary of the method: as §1
HepG2 [2] = assay: Cytotoxicity against human HepG2 cells assessed as reduction in cell viability after 72 hrs by CCK8 assay; assay type: functional, cell-based; conditions: HepG2, 72 h; summary of the method: as §1
HeLa = assay: Cytotoxicity against human HeLa cells assessed as reduction in cell viability up to 20 uM after 72 hrs by CCK8 assay; assay type: functional, cell-based; summary of the method: as §1
PC-9 = assay: Cytotoxicity against human PC9 cells assessed as reduction in cell viability up to 20 uM after 72 hrs by CCK8 assay; assay type: functional, cell-based
Summary of the method: (§2)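 Cells maintained in RPMI 1640 with 10% FBS and antibiotics, plated at 3 × 10³ cells/well, and treated for 72 h. After 1 h incubation with CCK-8 at 37 °C in 5% CO₂, absorbance was recorded at 450 nm. IC50 came from a log(inhibitor)-response curve fit.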

MCF7 = assay: Cytotoxicity against human MCF7 cells assessed as reduction in cell viability up to 20 uM after 72 hrs by CCK8 assay; assay type: functional, cell-based; summary of the method: as §1
NCI-H460 = assay: Cytotoxicity against human NCI-H460 cells assessed as reduction in cell viability up to 20 uM after 72 hrs by CCK8 assay; assay type: functional, cell-based; summary of the method: as §2
SW480 = assay: Cytotoxicity against human SW480 cells assessed as reduction in cell viability up to 20 uM after 72 hrs by CCK8 assay; assay type: functional, cell-based; summary of the method: as §2

`CC(C)C[C@@H]1NC(=O)[C@H](C)NC(=O)[C@@H]2CCCN2C(=O)[C@H](C)NC(=O)[C@H](Cc2ccc(O)cc2)NC(=O)[C@@H]2CCCN2C(=O)[C@H](Cc2ccc(O)cc2)NC1=O` (cyclo(ALYPYAP)) was tested, and the Activity (HepG2 [1]) was “inactive”.
In the case of `CC(C)C[C@@H]1NC(=O)[C@H](C(C)C)NC(=O)[C@H](Cc2ccccc2)N2C(=O)C[C@H](NC(=O)[C@@H]3CCCN3C(=O)[C@@H]3CCCN3C(=O)[C@@H]3CCCN3C1=O)C2=O`, the Activity (H9c2) is reported as “Non-Toxic”, the IC50 (HepG2 [2]) is reported as 4.6 µM and the Activity (HeLa) is reported as “inactive”. The Activity (PC-9) was “inactive”, the Activity (MCF7) was “inactive” and the Activity (NCI-H460) was “inactive”. For the same compound, the Activity (SW480) was “inactive”.
For `CC(C)C[C@@H]1NC(=O)[C@H](Cc2ccc(O)cc2)NC(=O)[C@H](CC(=O)O)NC(=O)[C@@H]2CCCN2C(=O)[C@H](CC(C)C)NC(=O)[C@@H]2CCCN2C(=O)[C@H](CC(C)C)NC1=O` (cyclo(DYLLPLP)), the Activity (HepG2 [1]) was “inactive”.
In the case of `CC(C)C[C@@H]1NC(=O)[C@H](C)NC(=O)[C@H](Cc2ccc(O)cc2)NC(=O)[C@H](CCCNC(=N)N)NC(=O)[C@H](CC(N)=O)NC(=O)[C@H](C(C)C)NC(=O)[C@@H]2CCCN2C1=O` (cyclo(ALPVNRY)), the Activity (HepG2 [1]) is reported as “inactive”.
